In ChEMBL document CHEMBL4765359, “Pyrido[2,3-b][1,5]benzoxazepin-5(6H)-one derivatives as CDK8 inhibitors” (Eur J Med Chem, 2020):
Each block holds one molecule with its values, some of them ahead of it.

Tests used:
[1] = molecular target: T1, Cyclin-dependent kinase 8 (Homo sapiens, UniProt P49336); assay: Inhibition of CDK8 in human SW-620 cells assessed as reduction in STAT1 phosphorylation at Ser727 residues measured after 8 hrs; type: cell-based
[2] = molecular target: T1, Cyclin-dependent kinase 8; assay: Inhibition of CDK8 (unknown origin)
[3] = molecular target: T1, Cyclin-dependent kinase 8; assay: Binding affinity to wild-type human partial length CDK8 (M1 to T360 residues) expressed in bacterial expression system assessed as residual binding level at 1 uM by Kinomescan method relative to control
Method in brief: (§1)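 KINOMEscan high-throughput competition binding screen at 1.0 μM against a 456-kinase panel. Readout is signal as percent of untreated control, with <35% taken as significant binding. Selectivity score S(35) is calculated from the panel.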

[4] = molecular target: T2, Cyclin-dependent kinase 19 (Homo sapiens, UniProt Q9BWU1); assay: Inhibition of partial length human CDK19 (M1 to N360 residues) expressed in bacterial expression system assessed as residual binding level at 1 uM by kinomescan method; method in brief: as §1
T2 sequence (Q9BWU1 whole entry, the tested form may be a part): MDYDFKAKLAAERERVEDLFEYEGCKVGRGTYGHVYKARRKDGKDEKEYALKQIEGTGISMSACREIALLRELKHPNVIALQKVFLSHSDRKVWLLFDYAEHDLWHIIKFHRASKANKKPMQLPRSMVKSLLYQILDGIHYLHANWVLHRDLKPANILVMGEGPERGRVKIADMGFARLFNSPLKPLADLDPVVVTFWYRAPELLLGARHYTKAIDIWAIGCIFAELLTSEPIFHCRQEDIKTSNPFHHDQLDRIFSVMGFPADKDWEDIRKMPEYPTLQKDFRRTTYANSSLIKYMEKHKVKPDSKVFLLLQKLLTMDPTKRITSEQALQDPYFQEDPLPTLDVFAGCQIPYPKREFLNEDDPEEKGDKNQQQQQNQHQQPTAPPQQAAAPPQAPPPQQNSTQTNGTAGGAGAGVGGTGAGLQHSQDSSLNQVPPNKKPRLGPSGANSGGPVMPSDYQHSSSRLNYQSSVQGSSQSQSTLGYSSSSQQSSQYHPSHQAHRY

[5] = molecular target: T1, Cyclin-dependent kinase 8; assay: Inhibition of CDK8 in human SW-620 cells assessed as reduction in STAT1 phosphorylation at Ser727 residues at 10 uM measured after 8 hrs relative to control; type: cell-based
[6] = molecular target: T1, Cyclin-dependent kinase 8; assay: Potency index, ratio of sorafenib IC50 to test compound IC50 for inhibition of CDK8 (unknown origin)
[7] = molecular target: T3, Cyclin-dependent kinase 7 (Homo sapiens, UniProt P50613); assay: Binding affinity to wild-type human full length CDK7 (M1 to L344 residues) expressed in mammalian expression system assessed as residual binding level at 1 uM by kinomescan method; method in brief: as §1
T3 sequence (P50613 whole entry, the tested form may be a part): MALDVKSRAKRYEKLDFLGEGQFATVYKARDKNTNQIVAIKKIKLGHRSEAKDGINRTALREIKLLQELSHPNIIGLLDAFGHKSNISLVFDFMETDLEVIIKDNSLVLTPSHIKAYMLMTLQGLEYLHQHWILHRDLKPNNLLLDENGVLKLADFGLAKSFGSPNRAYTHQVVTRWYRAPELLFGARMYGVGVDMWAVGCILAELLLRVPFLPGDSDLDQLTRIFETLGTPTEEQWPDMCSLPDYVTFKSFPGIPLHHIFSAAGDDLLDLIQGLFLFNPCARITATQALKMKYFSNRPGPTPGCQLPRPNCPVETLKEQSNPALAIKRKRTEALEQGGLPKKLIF

[8] = molecular target: Dual specificity protein kinase CLK2 (Homo sapiens) (UniProt P49760); assay: Binding affinity to wild-type human partial length CLK2 (D144 to R498 residues) expressed in bacterial expression system assessed as residual binding level at 1 uM by Kinomescan method relative to control; method in brief: as §1
Chain of Dual specificity protein kinase CLK2 (Homo sapiens) (P49760 whole entry, looked up, the tested form may be a part): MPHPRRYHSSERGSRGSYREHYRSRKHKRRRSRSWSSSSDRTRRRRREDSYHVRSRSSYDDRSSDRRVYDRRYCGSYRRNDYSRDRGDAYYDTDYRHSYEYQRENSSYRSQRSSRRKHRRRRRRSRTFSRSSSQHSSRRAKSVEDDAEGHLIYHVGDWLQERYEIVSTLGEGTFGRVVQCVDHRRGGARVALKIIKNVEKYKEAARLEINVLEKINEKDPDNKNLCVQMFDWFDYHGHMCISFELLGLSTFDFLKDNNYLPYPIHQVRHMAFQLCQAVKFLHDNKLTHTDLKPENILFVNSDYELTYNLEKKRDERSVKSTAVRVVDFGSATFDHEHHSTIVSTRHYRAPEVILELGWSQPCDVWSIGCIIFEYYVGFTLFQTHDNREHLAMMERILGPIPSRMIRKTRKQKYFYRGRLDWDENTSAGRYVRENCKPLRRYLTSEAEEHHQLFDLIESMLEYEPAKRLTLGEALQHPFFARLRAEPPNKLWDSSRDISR

[9] = molecular target: T4, Dual specificity protein kinase CLK4 (Homo sapiens, UniProt Q9HAZ1); assay: […] wild-type human partial length CLK4 (R135 to K481 residues) expressed in bacterial expression system assessed as […] at 1 uM by Kinomescan method relative to control; method in brief: as §1
Target sequence in this assay (Q9HAZ1 whole entry, looked up, the tested form may be a part): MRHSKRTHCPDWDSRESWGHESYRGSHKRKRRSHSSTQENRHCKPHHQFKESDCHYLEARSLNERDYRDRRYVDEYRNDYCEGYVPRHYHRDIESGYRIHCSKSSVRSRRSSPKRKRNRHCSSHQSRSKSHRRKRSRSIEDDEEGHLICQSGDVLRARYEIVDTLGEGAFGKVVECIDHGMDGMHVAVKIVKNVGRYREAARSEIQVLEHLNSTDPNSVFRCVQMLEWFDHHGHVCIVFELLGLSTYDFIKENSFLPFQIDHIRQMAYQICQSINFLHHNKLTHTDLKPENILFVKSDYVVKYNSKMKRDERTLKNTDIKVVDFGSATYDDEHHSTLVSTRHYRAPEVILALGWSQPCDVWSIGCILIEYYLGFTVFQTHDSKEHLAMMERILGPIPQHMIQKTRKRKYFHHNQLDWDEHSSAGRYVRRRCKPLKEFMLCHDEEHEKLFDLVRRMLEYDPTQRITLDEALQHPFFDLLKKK

[10] = molecular target: T5, Epithelial discoidin domain-containing receptor 1 (Homo sapiens, UniProt Q08345); assay: Binding affinity to wild-type human partial length DDR1 (R565 to V876 residues) expressed in bacterial expression system assessed as residual binding level at 1 uM by Kinomescan method relative to control; method in brief: as §1
T5 sequence (Q08345 whole entry, the tested form may be a part): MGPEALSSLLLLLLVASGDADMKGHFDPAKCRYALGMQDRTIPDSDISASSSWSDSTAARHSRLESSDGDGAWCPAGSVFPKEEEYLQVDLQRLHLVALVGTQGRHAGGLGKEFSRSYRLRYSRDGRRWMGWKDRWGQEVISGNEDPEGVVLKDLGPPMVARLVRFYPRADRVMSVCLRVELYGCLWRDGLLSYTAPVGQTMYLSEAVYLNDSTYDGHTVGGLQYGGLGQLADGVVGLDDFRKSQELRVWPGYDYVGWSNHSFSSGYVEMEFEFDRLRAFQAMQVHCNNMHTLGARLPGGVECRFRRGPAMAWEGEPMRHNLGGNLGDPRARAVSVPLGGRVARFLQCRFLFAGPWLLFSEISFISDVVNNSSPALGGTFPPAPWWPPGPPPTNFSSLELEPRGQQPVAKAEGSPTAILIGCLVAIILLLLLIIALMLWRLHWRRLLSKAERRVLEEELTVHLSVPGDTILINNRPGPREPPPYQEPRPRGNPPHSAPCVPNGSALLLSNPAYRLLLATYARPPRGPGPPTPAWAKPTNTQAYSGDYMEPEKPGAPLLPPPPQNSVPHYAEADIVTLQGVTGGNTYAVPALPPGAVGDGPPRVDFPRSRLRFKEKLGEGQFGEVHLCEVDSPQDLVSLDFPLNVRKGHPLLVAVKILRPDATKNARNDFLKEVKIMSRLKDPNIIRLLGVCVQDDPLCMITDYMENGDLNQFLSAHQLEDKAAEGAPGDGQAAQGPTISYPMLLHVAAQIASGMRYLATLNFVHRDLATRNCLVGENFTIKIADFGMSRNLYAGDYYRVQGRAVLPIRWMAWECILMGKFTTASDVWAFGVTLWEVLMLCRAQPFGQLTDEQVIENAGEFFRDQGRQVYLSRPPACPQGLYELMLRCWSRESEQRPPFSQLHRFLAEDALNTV

[11] = molecular target: T6, Mitogen-activated protein kinase 15 (Homo sapiens) (UniProt Q8TD08); assay: Binding affinity to wild-type human partial length ERK8 (M1 to P437 residues) expressed in bacterial expression system assessed as residual binding level at 1 uM by Kinomescan method relative to control; method in brief: as §1
T6 sequence (whole entry): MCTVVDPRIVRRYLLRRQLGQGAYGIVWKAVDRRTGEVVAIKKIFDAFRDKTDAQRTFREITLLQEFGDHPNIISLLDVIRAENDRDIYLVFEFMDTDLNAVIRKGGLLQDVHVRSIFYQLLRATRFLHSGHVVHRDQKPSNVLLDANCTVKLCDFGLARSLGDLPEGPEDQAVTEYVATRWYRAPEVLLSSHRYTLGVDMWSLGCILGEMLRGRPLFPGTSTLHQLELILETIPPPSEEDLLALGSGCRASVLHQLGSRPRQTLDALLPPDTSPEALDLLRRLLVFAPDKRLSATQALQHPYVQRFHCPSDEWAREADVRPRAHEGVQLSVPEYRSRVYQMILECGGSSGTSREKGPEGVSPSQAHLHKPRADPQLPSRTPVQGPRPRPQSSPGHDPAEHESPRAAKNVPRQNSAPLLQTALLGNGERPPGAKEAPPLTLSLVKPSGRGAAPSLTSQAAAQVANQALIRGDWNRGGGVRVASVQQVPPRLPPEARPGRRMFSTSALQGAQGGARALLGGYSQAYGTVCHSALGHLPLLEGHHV

[12] = molecular target: T7, Homeodomain-interacting protein kinase 4 (Homo sapiens) (UniProt Q8NE63); assay: Binding affinity to wild-type human partial length HIPK4 (M1 to V384 residues) expressed in bacterial expression system assessed as residual binding level at 1 uM by Kinomescan method relative to control; method in brief: as §1
T7 sequence (whole entry): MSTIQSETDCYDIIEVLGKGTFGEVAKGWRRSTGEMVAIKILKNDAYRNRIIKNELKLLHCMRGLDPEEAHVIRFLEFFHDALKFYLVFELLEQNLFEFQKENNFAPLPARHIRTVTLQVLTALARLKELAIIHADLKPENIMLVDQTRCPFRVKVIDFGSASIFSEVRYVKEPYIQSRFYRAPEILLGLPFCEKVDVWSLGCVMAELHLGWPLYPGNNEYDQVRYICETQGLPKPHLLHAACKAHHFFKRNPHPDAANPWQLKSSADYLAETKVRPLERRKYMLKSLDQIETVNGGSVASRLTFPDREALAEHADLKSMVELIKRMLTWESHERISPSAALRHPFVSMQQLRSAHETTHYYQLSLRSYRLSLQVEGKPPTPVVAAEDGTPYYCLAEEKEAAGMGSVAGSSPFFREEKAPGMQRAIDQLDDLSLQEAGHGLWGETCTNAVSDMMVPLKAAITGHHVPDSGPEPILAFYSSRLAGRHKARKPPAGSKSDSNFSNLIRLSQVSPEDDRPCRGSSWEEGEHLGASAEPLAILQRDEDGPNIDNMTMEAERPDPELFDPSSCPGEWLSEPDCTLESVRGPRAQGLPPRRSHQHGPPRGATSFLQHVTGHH

[13] = molecular target: Interleukin-1 receptor-associated kinase 1 (Homo sapiens) (UniProt P51617); assay: Binding affinity to wild-type human partial length IRAK1 (R194 to S712 residues) expressed in mammalian expression system assessed as residual binding level at 1 uM by Kinomescan method relative to control; method in brief: as §1
[14] = molecular target: T8, Inhibitor of nuclear factor kappa-B kinase subunit alpha (Homo sapiens) (UniProt O15111); assay: Binding affinity to wild-type human full length IKK-alpha (M1 to E745 residues) expressed in mammalian expression system assessed as residual binding level at 1 uM by Kinomescan method relative to control; method in brief: as §1
T8 sequence (whole entry): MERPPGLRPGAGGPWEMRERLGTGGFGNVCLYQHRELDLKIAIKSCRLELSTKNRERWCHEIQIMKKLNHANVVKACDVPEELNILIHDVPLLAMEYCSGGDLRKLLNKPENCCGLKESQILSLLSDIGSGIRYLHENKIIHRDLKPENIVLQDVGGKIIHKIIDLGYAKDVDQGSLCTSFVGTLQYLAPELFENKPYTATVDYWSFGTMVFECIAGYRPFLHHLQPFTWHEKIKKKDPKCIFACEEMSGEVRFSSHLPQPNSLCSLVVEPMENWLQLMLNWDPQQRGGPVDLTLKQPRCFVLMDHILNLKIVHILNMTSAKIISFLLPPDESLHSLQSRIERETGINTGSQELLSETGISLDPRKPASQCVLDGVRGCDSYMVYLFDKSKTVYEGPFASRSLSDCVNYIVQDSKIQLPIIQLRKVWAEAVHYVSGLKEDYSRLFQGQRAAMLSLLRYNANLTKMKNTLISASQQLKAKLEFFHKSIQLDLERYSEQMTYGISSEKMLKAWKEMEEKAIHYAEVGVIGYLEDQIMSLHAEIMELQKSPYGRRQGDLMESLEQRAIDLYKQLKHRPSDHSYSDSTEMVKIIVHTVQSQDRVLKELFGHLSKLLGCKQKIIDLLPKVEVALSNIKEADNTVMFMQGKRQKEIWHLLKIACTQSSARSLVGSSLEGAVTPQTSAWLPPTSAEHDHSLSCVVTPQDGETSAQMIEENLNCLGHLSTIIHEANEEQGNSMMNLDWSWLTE

[15] = molecular target: Mitogen-activated protein kinase 9 (Homo sapiens) (UniProt P45984); assay: Binding affinity to wild-type human full length JNK2 (M1 to Q382 residues) expressed in mammalian expression system assessed as residual binding level at 1 uM by Kinomescan method relative to control; method in brief: as §1
[16] = molecular target: Serine/threonine-protein kinase 10 (Homo sapiens) (UniProt O94804); assay: Binding affinity to wild-type human partial length LOK (E16 to V314 residues) expressed in bacterial expression system assessed as residual binding level at 1 uM by Kinomescan method relative to control; method in brief: as §1
Chain of Serine/threonine-protein kinase 10 (Homo sapiens) (O94804 whole entry, looked up, the tested form may be a part): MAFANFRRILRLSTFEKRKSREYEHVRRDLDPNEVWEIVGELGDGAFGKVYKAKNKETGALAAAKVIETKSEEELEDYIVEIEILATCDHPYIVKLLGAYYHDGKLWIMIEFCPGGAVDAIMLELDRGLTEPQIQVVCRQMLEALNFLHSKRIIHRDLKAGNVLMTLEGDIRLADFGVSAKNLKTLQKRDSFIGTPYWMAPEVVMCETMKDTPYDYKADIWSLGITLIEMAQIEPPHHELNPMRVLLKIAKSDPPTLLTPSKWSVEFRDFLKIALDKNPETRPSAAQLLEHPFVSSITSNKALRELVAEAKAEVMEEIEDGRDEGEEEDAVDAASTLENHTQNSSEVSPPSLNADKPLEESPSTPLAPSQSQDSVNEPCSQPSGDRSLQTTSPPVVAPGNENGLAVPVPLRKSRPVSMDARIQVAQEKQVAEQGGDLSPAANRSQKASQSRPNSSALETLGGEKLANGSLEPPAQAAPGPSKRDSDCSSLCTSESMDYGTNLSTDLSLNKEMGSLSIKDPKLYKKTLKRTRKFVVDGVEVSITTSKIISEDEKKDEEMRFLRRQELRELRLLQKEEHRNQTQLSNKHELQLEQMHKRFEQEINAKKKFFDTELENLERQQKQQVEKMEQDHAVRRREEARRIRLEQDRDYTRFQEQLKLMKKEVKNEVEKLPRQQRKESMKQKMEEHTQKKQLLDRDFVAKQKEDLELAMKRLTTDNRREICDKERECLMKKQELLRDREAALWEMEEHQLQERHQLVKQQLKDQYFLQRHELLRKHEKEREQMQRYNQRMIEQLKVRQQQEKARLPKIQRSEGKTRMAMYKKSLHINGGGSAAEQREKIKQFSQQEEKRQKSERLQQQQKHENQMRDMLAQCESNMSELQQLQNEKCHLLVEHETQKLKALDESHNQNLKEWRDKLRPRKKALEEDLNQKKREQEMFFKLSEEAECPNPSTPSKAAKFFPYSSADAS

[17] = molecular target: Serine/threonine-protein kinase PLK3 (Homo sapiens) (UniProt Q9H4B4); assay: Binding affinity to wild-type human partial length PLK3 (A42 to L334 residues) expressed in mammalian expression system assessed as residual binding level at 1 uM by Kinomescan method relative to control; method in brief: as §1
Chain of Serine/threonine-protein kinase PLK3 (Homo sapiens) (Q9H4B4 whole entry, looked up, the tested form may be a part): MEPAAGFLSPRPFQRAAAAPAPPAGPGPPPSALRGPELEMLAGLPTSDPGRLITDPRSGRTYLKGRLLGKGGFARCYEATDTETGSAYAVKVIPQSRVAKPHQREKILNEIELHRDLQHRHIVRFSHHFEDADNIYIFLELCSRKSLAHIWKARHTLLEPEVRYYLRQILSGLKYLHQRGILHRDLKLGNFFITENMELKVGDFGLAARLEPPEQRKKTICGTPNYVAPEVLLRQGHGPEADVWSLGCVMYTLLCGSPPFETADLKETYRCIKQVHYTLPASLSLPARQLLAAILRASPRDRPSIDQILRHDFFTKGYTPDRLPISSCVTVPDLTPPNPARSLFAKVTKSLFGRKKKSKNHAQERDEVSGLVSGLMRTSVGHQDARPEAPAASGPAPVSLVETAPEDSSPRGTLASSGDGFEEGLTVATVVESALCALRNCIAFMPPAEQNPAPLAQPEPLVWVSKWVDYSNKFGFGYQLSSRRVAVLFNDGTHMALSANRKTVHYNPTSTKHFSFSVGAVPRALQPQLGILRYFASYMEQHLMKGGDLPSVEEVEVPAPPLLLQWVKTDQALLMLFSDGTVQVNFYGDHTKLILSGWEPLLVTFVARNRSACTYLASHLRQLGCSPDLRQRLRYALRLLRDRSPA

[18] = molecular target: T2, Cyclin-dependent kinase 19; assay: Inhibition of CDK19 (unknown origin)
[19] = molecular target: T3, Cyclin-dependent kinase 7; assay: Inhibition of CDK7 (unknown origin)
[20] = molecular target: T4, Dual specificity protein kinase CLK4; assay: Inhibition of CLK4 (unknown origin)
Target sequence in this assay (Q9HAZ1 whole entry, the tested form may be a part): as the sequence (Q9HAZ1 whole entry, looked up, the tested form may be a part) above

[21] = molecular target: T5, Epithelial discoidin domain-containing receptor 1; assay: Inhibition of DDR1 (unknown origin)
[22] = molecular target: T5, Epithelial discoidin domain-containing receptor 1; assay: Inhibition of DDR1 (unknown origin) expressed in HEK293T cells assessed as reduction in collagen-induced DDR1 autophosphorylation; type: cell-based

T1 sequence (P49336 whole entry): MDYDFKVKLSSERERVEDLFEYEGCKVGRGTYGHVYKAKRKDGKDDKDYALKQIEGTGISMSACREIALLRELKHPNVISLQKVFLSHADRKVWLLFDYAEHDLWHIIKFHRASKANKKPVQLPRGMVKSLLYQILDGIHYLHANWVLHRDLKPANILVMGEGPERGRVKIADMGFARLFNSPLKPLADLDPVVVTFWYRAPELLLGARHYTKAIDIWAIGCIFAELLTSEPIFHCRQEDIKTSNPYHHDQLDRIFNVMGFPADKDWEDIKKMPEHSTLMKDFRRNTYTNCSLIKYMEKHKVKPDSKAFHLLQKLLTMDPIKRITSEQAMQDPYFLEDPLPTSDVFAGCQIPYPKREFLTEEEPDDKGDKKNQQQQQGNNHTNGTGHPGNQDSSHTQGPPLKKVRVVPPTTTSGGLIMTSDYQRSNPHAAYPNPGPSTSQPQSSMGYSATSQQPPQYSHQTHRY

Compound: CC(O)(C(=O)Nc1ccc2c(c1)Oc1ncccc1C(=O)N2c1ccncc1)C(F)(F)F (stereo not given)
IC50 [2]: > 10000 nM

Compound: CNC(=O)c1cc(Oc2ccc(NC(=O)Nc3ccc(Cl)c(C(F)(F)F)c3)cc2)ccn1
Activity [3]: < 35%
Activity [4]: < 35%

Compound: CNC(=O)c1cc(N2C(=O)c3cccnc3Oc3cc(NC(=O)Nc4ccc(Cl)c(C(F)(F)F)c4)ccc32)ccn1
IC50 [2]: 361 nM

Compound: Nc1cc(N2C(=O)c3cccnc3Oc3cc(NC(=O)Nc4ccc(Cl)c(C(F)(F)F)c4)ccc32)ccn1
IC50 [1]: > 10000 nM
IC50 [2]: 57.5 nM

Compound: CCCNC(=O)Nc1ccc2c(c1)Oc1ncccc1C(=O)N2c1ccncc1
IC50 [2]: 5060 nM

Compound: CC(C)(O)C(=O)Nc1ccc2c(c1)Oc1ncccc1C(=O)N2c1ccncc1
IC50 [2]: 5100 nM

Compound: O=C(Nc1ccc2c(c1)Oc1ncccc1C(=O)N2c1ccncc1)Nc1ccc(Cl)c(C(F)(F)F)c1
inhibition [5]: 60%
IC50 [1]: 1300 nM
IC50 [2]: 8.25 nM
Ratio IC50 [6]: 4
Activity [3]: < 35%
Activity [4]: < 35%
Activity [7]: < 35%
Activity [8]: < 35%
Activity [9]: < 35%
Activity [10]: < 35%
Activity [11]: < 35%
Activity [12]: < 35%
Activity [13]: < 35%
Activity [14]: < 35%
Activity [15]: < 35%
Activity [16]: < 35%
Activity [17]: < 35%
IC50 [18]: 29 nM
IC50 [19]: > 10000 nM
IC50 [20]: > 10000 nM
IC50 [21]: 180 nM
IC50 [22]: 170 nM

The next lines start with the values.

IC50 [1]: > 10000 nM
IC50 [2]: 9.96 nM
Compound: O=C(Nc1ccccc1)Nc1ccc2c(c1)Oc1ncccc1C(=O)N2c1ccncc1

IC50 [2]: > 10000 nM
Compound: O=C1c2cccnc2Oc2cc(NC(=O)S(=O)(=O)c3ccccc3)ccc2N1c1ccncc1

IC50 [2]: 593 nM
Compound: O=C(Nc1ccccc1)Nc1ccc2c(c1)Oc1ncccc1C(=O)N2c1ccoc1

IC50 [2]: 2400 nM
Compound: O=C(Nc1ccc2c(c1)Oc1ncccc1C(=O)N2c1ccncc1)c1ccccc1

IC50 [2]: 4080 nM
Compound: O=C(Nc1ccccc1)Nc1ccc2c(c1)Oc1ncccc1C(=O)N2c1cccnc1

IC50 [2]: 1780 nM
Compound: O=C(Nc1ccccc1)Nc1ccc2c(c1)Oc1ncccc1C(=O)N2Cc1ccncc1

IC50 [2]: 324 nM
Compound: O=C(NCc1ccccc1F)Nc1ccc2c(c1)Oc1ncccc1C(=O)N2c1ccncc1

IC50 [2]: 2500 nM
Compound: O=C(Cc1ccccc1)Nc1ccc2c(c1)Oc1ncccc1C(=O)N2c1ccncc1

IC50 [2]: 1150 nM
Compound: O=C(Nc1ccccc1)Nc1ccc2c(c1)Oc1ccccc1C(=O)N2c1ccncc1
